Test results: ChEMBL document CHEMBL1152442, “Discovery of a new template for anticancer agents: 2'-deoxy-2'-fluoro-4'-selenoarabinofuranosyl-cytosine (2'-F-4'-seleno-ara-C)” (J Med Chem, 2009)

tested on: T47D; experiment: Cytotoxicity against human T47D cells by sulforhodamine B method; format: functional, cell-based
Summary of the method: (§1)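 Human tumour lines tested: colon HCT116, lung A549, stomach SNU638, breast T47D, prostate PC-3 and leukaemia K562. Growth was read out by sulforhodamine B protein staining.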

SMILES | IC50 [nM]
O=c1ccn([C@@H]2[Se][C@H](CO)[C@@H](O)[C@@H]2O)c(=O)[nH]1 | > 100000
O=c1ccn([C@@H]2[Se][C@H](CO)[C@@H](O)[C@@H]2F)c(=O)[nH]1 | > 100000
Nc1ccn([C@@H]2[Se][C@H](CO)[C@@H](O)[C@@H]2F)c(=O)n1 | 790
Nc1ccn([C@@H]2O[C@H](CO)[C@@H](O)[C@@H]2O)c(=O)n1 [CYTARABINE] | 2700

tested on: PC-3; experiment: Cytotoxicity against human PC3 cells by sulforhodamine B method; format: functional, cell-based; summary of the method: as §1

SMILES | IC50 [nM]
O=c1ccn([C@@H]2[Se][C@H](CO)[C@@H](O)[C@@H]2O)c(=O)[nH]1 | > 100000
O=c1ccn([C@@H]2[Se][C@H](CO)[C@@H](O)[C@@H]2F)c(=O)[nH]1 | > 100000
Nc1ccn([C@@H]2[Se][C@H](CO)[C@@H](O)[C@@H]2F)c(=O)n1 | 580
Nc1ccn([C@@H]2O[C@H](CO)[C@@H](O)[C@@H]2O)c(=O)n1 [CYTARABINE] | 55900
Nc1ccn([C@@H]2O[C@H](CO)[C@@H](O)C2(F)F)c(=O)n1 [GEMCITABINE] | 40

tested on: K562; experiment: Cytotoxicity against human K562 cells by sulforhodamine B method; format: functional, cell-based; summary of the method: as §1

SMILES | IC50 [nM]
O=c1ccn([C@@H]2[Se][C@H](CO)[C@@H](O)[C@@H]2O)c(=O)[nH]1 | > 100000
Nc1ccn([C@@H]2[Se][C@H](CO)[C@@H](O)[C@@H]2O)c(=O)n1 | 86600
O=c1ccn([C@@H]2[Se][C@H](CO)[C@@H](O)[C@@H]2F)c(=O)[nH]1 | > 100000
Nc1ccn([C@@H]2[Se][C@H](CO)[C@@H](O)[C@@H]2F)c(=O)n1 | 630
Nc1ccn([C@@H]2O[C@H](CO)[C@@H](O)[C@@H]2O)c(=O)n1 [CYTARABINE] | 50

tested on: SNU-638; experiment: Cytotoxicity against human SNU638 cells by sulforhodamine B method; format: functional, cell-based; summary of the method: as §1

SMILES | IC50 [nM]
O=c1ccn([C@@H]2[Se][C@H](CO)[C@@H](O)[C@@H]2O)c(=O)[nH]1 | > 100000
Nc1ccn([C@@H]2[Se][C@H](CO)[C@@H](O)[C@@H]2O)c(=O)n1 | 4720
O=c1ccn([C@@H]2[Se][C@H](CO)[C@@H](O)[C@@H]2F)c(=O)[nH]1 | > 100000
Nc1ccn([C@@H]2[Se][C@H](CO)[C@@H](O)[C@@H]2F)c(=O)n1 | 140
Nc1ccn([C@@H]2O[C@H](CO)[C@@H](O)[C@@H]2O)c(=O)n1 [CYTARABINE] | 150

tested on: A549; experiment: Cytotoxicity against human A549 cells by sulforhodamine B method; format: functional, cell-based; summary of the method: as §1

SMILES | IC50 [nM]
O=c1ccn([C@@H]2[Se][C@H](CO)[C@@H](O)[C@@H]2O)c(=O)[nH]1 | > 100000
Nc1ccn([C@@H]2[Se][C@H](CO)[C@@H](O)[C@@H]2O)c(=O)n1 | 8830
O=c1ccn([C@@H]2[Se][C@H](CO)[C@@H](O)[C@@H]2F)c(=O)[nH]1 | > 100000
Nc1ccn([C@@H]2[Se][C@H](CO)[C@@H](O)[C@@H]2F)c(=O)n1 | 470
Nc1ccn([C@@H]2O[C@H](CO)[C@@H](O)[C@@H]2O)c(=O)n1 [CYTARABINE] | 1900
Nc1ccn([C@@H]2O[C@H](CO)[C@@H](O)C2(F)F)c(=O)n1 [GEMCITABINE] | 90

tested on: HCT-116; experiment: Cytotoxicity against human HCT116 cells by sulforhodamine B method; format: functional, cell-based; summary of the method: as §1

SMILES | IC50 [nM]
O=c1ccn([C@@H]2[Se][C@H](CO)[C@@H](O)[C@@H]2O)c(=O)[nH]1 | > 100000
Nc1ccn([C@@H]2[Se][C@H](CO)[C@@H](O)[C@@H]2O)c(=O)n1 | 7130
O=c1ccn([C@@H]2[Se][C@H](CO)[C@@H](O)[C@@H]2F)c(=O)[nH]1 | > 100000
Nc1ccn([C@@H]2[Se][C@H](CO)[C@@H](O)[C@@H]2F)c(=O)n1 | 1100
Nc1ccn([C@@H]2O[C@H](CO)[C@@H](O)[C@@H]2O)c(=O)n1 [CYTARABINE] | 5300
Nc1ccn([C@@H]2O[C@H](CO)[C@@H](O)C2(F)F)c(=O)n1 [GEMCITABINE] | 5
